The source made the active and inactive calls. The calls are words filed in the database; no cut-off is given here.
How the values were obtained:
[1] = Induction of mitotic cell cycle arrest in potoroo PtK2 cells assessed as accumulation at S phase at 5 uM after 7 hrs by flow cytometry (Rvb= 15.5%); format: functional, Potorous tridactylus
[2] = Induction of mitotic cell cycle arrest in potoroo PtK2 cells assessed as accumulation at S phase at 5 uM treated for 7 hrs, washed followed by 48 hrs incubation by flow cytometry (Rvb= 10.7%); format: functional, Potorous tridactylus
[3] = Displacement of [3H]paclitaxel from microtubule assessed as bound radioligand level at 20 uM treated after radioligand addition by competitive binding assay
[4] = Induction of mitotic cell cycle arrest in potoroo PtK2 cells assessed as accumulation of cells at G2+M phase at 5 uM after 7 hrs by flow cytometry (Rvb= 22.1%); format: functional, Potorous tridactylus
[5] = Induction of mitotic cell cycle arrest in potoroo PtK2 cells assessed as accumulation of cells at G1/G0 phase at 2 uM treated for 7 hrs, washed followed by 48 hrs incubation by flow cytometry (Rvb= 65.8%); format: functional, Potorous tridactylus
[6] = Induction of mitotic cell cycle arrest in potoroo PtK2 cells assessed as accumulation of cells at G1/G0 phase at 2 uM after 7 hrs by flow cytometry (Rvb= 15.5%); format: functional, Potorous tridactylus
[7] = Induction of mitotic cell cycle arrest in potoroo PtK2 cells assessed as accumulation of cells at G2+M phase at 5 uM treated for 7 hrs, washed followed by 48 hrs incubation by flow cytometry (Rvb= 22.3%); format: functional, Potorous tridactylus
[8] = system: A549; assay: Induction of mitotic cell cycle arrest in human A549 cells assessed as accumulation of cells at G1/G0 phase at 100 nM after 24 hrs by flow cytometry (Rvb= 39.2%); format: functional
[9] = Induction of mitotic cell cycle arrest in human A2780AD cells assessed as accumulation of cells at G1/G0 phase at 100 nM after 24 hrs by flow cytometry (Rvb= 59.2%); format: functional, A2780 ADR
[10] = Displacement of [3H]discodermolide from microtubule assessed as bound radioligand level at 20 uM treated after radioligand addition by competitive binding assay
[11] = Induction of mitotic cell cycle arrest in potoroo PtK2 cells assessed as accumulation of cells at SubG1 phase at 5 uM treated for 7 hrs, washed followed by 48 hrs incubation by flow cytometry (Rvb= 1.1%); format: functional, Potorous tridactylus
[12] = system: A2780; assay: Induction of mitotic cell cycle arrest in human A2780 cells assessed as accumulation of cells at S phase at 100 nM after 24 hrs by flow cytometry (Rvb= 17.5%); format: functional
[13] = Displacement of [3H]epothilone B from microtubule assessed as bound radioligand level at 20 uM treated after radioligand addition by competitive binding assay
[14] = Induction of mitotic cell cycle arrest in potoroo PtK2 cells assessed as accumulation of cells at SubG1 phase at 5 uM treated for 7 hrs, washed followed by 16 hrs incubation by flow cytometry (Rvb= 2%); format: functional, Potorous tridactylus
[15] = Induction of mitotic cell cycle arrest in human A2780AD cells assessed as accumulation of cells at SubG1 phase at 100 nM after 24 hrs by flow cytometry (Rvb= 4.1%); format: functional, A2780 ADR
[16] = Induction of mitotic cell cycle arrest in potoroo PtK2 cells assessed as accumulation of cells at G2+M phase at 2 uM treated for 7 hrs, washed followed by 16 hrs incubation by flow cytometry (Rvb= 23%); format: functional, Potorous tridactylus
[17] = Induction of mitotic cell cycle arrest in potoroo PtK2 cells assessed as accumulation of cells at G1/G0 phase at 5 uM after 7 hrs by flow cytometry (Rvb= 60%); format: functional, Potorous tridactylus
[18] = Induction of mitotic cell cycle arrest in potoroo PtK2 cells assessed as accumulation of cells at SubG1 phase at 100 nM after 24 hrs by flow cytometry (Rvb= 0.9%); format: functional, Potorous tridactylus
[19] = system: A2780; assay: Cytotoxicity against human A2780 cells; format: functional, cell-based
[20] = Binding affinity to microtubule
[21] = Induction of mitotic cell cycle arrest in potoroo PtK2 cells assessed as accumulation of cells at G1/G0 phase at 100 nM after 24 hrs by flow cytometry (Rvb= 60.8%); format: functional, Potorous tridactylus
[22] = system: PtK2; assay: Induction of microtubule bundle formation in potoroo PtK2 cells at 2 uM treated for 7 hrs followed by compound washout measured after 48 hrs by flow cytometry; format: cell-based; settings: Potorous tridactylus
[23] = Binding affinity to microtubule at 30 uM after 30 mins by HPLC-MS analysis
[24] = system: A549; assay: Cytotoxicity against human A549 cells; format: functional, cell-based
[25] = Cytotoxicity against human 1A9PTX10 cells; format: functional, cell-based; settings: 1A9/ptx-10
[26] = Cytotoxicity against human A2780AD cells; format: functional, cell-based; settings: A2780 ADR
[27] = system: PtK2; assay: Induction of microtubule bundle formation in potoroo PtK2 cells at 5 uM treated for 7 hrs followed by compound washout measured after 48 hrs by flow cytometry; format: cell-based; settings: Potorous tridactylus
[28] = Induction of micronucleation in potoroo PtK2 cells at 5 uM treated for 7 hrs followed by compound washout measured after 16 hrs by flow cytometry; format: functional, Potorous tridactylus
[29] = Cytotoxicity against human A2780-1A9 cells; format: functional, cell-based
[30] = molecular target: Tubulin (Homo sapiens) (UniProt P68371+Q9H4B7+P0DPH7+P68366+Q13509+Q71U36+P04350+Q3ZCM7+P07437+P68363+Q9BQE3+Q6PEY2+Q13885+Q9BVA1+Q9BUF5); assay: Induction of covalent modification of tubulin at Thr220 and Asn228 in human A549 cells by HPLC analysis; format: cell-based
How it was run: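 A549 monolayers exposed 24 h to 1 µM ligand or 0.1% DMSO. Tubulin purified from homogenate supernatant by one-step DEAE ion exchange (0.4 M KCl load, 0.8 M KCl elution) to 90% purity. Tryptic or chymotryptic digests analysed by HPLC-MRM with Q3 at m/z 249.0. Adduct fraction estimated from the areas of modified and unmodified peptide peaks.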

[31] = Induction of mitotic cell cycle arrest in potoroo PtK2 cells assessed as accumulation of cells at SubG1 phase at 2 uM after 7 hrs by flow cytometry (Rvb= 2.4%); format: functional, Potorous tridactylus
[32] = Induction of mitotic cell cycle arrest in potoroo PtK2 cells assessed as accumulation at S phase at 2 uM treated for 7 hrs, washed followed by 16 hrs incubation by flow cytometry (Rvb= 16%); format: functional, Potorous tridactylus
[33] = Induction of mitotic cell cycle arrest in potoroo PtK2 cells assessed as accumulation of cells at G2+M phase at 5 uM treated for 7 hrs, washed followed by 16 hrs incubation by flow cytometry (Rvb= 23%); format: functional, Potorous tridactylus
[34] = Induction of mitotic cell cycle arrest in potoroo PtK2 cells assessed as accumulation at S phase at 100 nM after 24 hrs by flow cytometry (Rvb= 12%); format: functional, Potorous tridactylus
[35] = Induction of micronucleation in potoroo PtK2 cells at 2 uM treated for 7 hrs followed by compound washout measured after 16 hrs by flow cytometry; format: functional, Potorous tridactylus
[36] = system: A2780; assay: Induction of mitotic cell cycle arrest in human A2780 cells assessed as accumulation of cells at G2+M phase at 100 nM after 24 hrs by flow cytometry (Rvb= 20%); format: functional

`CC1=C[C@H]2[C@@H](O)[C@H](C)[C@@H](O)[C@@H]2[C@H]2[C@@H]3C4=C5O[C@](C)(CC[C@@H](OC4=O)[C@H]5C)[C@@H]3C[C@@H]12` [CYCLOSTREPTIN] showed an Activity [1] of 17.5%, an Activity [2] of 8.6% and an Activity [3] of 60%. It also gave an Activity [4] of 35%, an Activity [5] of 8.7% and an Activity [6] of 18%. The Activity [7] was 77.1%, the Activity [8] was 4% and the Activity [9] was 6.6%. For the same compound, the Activity [10] was 96%, the Activity [11] was 5.4% and the Activity [12] was 10.6%. For the same compound, the Activity [13] was 79%, the Activity [14] was 3.4% and the Activity [15] was 16.4%. It also gave an Activity [16] of 59%, an Activity [17] of 45.2% and an Activity [18] of 4.6%. The IC50 [19] was 43.5 nM, the Kd [20] was 49 nM and the Activity [21] was 18.5%. For the same compound, the Activity [22] was “Active”, the Activity [23] was “Active” and the IC50 [24] was 45.5 nM. For the same compound, the IC50 [25] was 240 nM, the IC50 [26] was 51 nM and the Activity [27] was “Active”. The Activity [28] was 70%, the IC50 [29] was 44 nM and the Activity [30] was “Active”. The Activity [31] was 2.6%, the Activity [32] was 17% and the Activity [33] was 65.5%. The Activity [34] was 14.8%, the Activity [35] was 70% and the Activity [36] was 61%.
